# Source: ChEMBL document CHEMBL4513216, “Probing the Open Global Health Chemical Diversity Library for Multistage-Active Starting Points for Next-Generation Antimalarials” (ACS Infect Dis, 2020)
# Test: Toxicity liver stage against HepG2, at 10uM
# Type: cell-based
# Parameters: test concentration 10 uM, cell line HepG2-A16-CD81EGFP
# Conditions: human, HepG2-A16-CD81EGFP cells; read-out: INHIBITION
# Method in brief: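 Uninfected HepG2-A16-CD81EGFP cells, 3 × 10^3 per well, 1536-well, plated on prespotted compound at 10 μM final, parasite-free screening media added to match infected plates; puromycin 10 μM positive, DMSO 0.5% negative; run in parallel with 48 h PbLuc assay at 37 °C, 5% CO2; viability by CellTiter-Glo luminescence, normalized to controls.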
row,Compound,cytotoxicity at 10 µM [%]
1,CC(Nc1ncnc2c1NC(=O)CN2)c1ccccn1 (stereo not given),7.66
2,Cc1noc(C)c1CN(C)c1ncnc2onc(C)c12,-20.7
3,CCOc1ccc(Cl)c(C(=O)N2CCN(CCO)CC2)n1,-5.15
4,O=c1cc(CNCc2ccc3c(c2)OCO3)nc2ccc(Br)cn12,-2.62
5,Cc1cc(C(F)(F)F)nc(N(C)Cc2c(C)noc2C)n1,-13.2
6,c1ccc2cc(OCCN3CCn4c(nnc4C4CC4)C3)ccc2c1,5.49
7,CC(=O)N1CCN(C(=O)C[C@@H]2C[C@@H](C(C)C)[C@H](CC#N)C=C2C)CC1,-1.01
8,CCc1nc2n(n1)CC(NCc1nc(-c3ccccn3)no1)CC2 (stereo not given),-3.45
9,CCn1cc(S(=O)(=O)NC2CCCC2)cn1,-7.31
10,CNC(=O)C1CCC2(CCNCC2)C1 (stereo not given),6.41
11,CC(=O)NCCc1nc(C(C)C)nn1-c1ccncc1C,3.26
12,CN1CCC(N(CCc2ccccc2)C(=O)COCC2CCCO2)CC1 (stereo not given),-148
13,COCC1CN(CC2CC2)Cc2nccn2C1 (stereo not given),-76
14,COc1cc2c(cc1CN1CCCCC1CN1CCOCC1)CCC2 (stereo not given),-4.57
15,CCOc1ncccc1C(=O)Nc1c(C)cnn1CC1CC1,1.62
16,Cc1ccc(-c2ncc(C(=O)NCCNC(=O)C3CC3)s2)c(C)c1,-23.8
17,Cc1ccc(CN2CC[C@H](c3nnc(COc4ccc(F)cc4)o3)C2)o1,5.2
18,Cc1nc(C)n(C2CCCN(C(=O)c3cnc[nH]3)C2)n1 (stereo not given),-5.04
19,FC(F)(F)c1cccc(C2(CNCc3cc[nH]c3)CCOCC2)c1,-6.76
20,CCN(Cc1cccnc1)CC1CCCO1 (stereo not given),-10.7
21,O=C(NCCO)c1cc(-c2ccc3c(c2)CCO3)n[nH]1,-11.9
22,Cc1cc(C(F)(F)F)c2c(C3CCN(S(=O)(=O)N(C)C)CC3)noc2n1,3.63

row,Compound,cytotoxicity at 10 µM [%]
1,COCCC(=O)N1CCN(CC2CC2)c2ccccc21,-4.5
2,Cc1nccc(-c2cccc(-c3ccn(CC4CCNC4)n3)c2)n1 (stereo not given),10.7
3,COCCc1ncc(CN2CCC(Oc3ccccc3C)CC2)cn1,4.67
4,CC(C(=O)NCCOc1ccc2c(c1)OCO2)n1cncn1 (stereo not given),-4.33
5,CC1CCN(CCCNC(=O)C2CCCCC2)CC1,-2.63
6,CSCC(=O)N1CCC(c2nccn2Cc2cscn2)CC1,-6.6
7,COc1cc(CC2CC(c3ccc4c(c3)OCO4)=NO2)cc2c1OCO2 (stereo not given),0.69
8,COc1cccc2c1ccn2CCNC(C)=O,1.89
9,CC[S+](CC)[c-]1c(=O)[nH]c(=O)n(CCc2ccc(F)cc2)c1=O,4.12
10,Cc1c(C(=O)N2CCOCC2)n(C)c2ccc(Cl)cc12,-0.244
11,CC(C)C(=O)NCC(=O)N(C)C1CCCN(C2Cc3ccccc3C2)C1 (stereo not given),-7.79
12,CN(Cc1ccco1)[C@@H]1CN(Cc2ccoc2)C[C@@H]2CCCO[C@@H]21,-1.6
13,O=C(C1CC1)N1CCC(Oc2ccccc2Cl)CC1,25.6
14,CC(C)c1nccn1-c1cccc(C2CCCN(C3CCCC3)C2)n1 (stereo not given),7.1
15,O=C1N[C@@H]2CCN(C(=O)C3CCC3)[C@@H]2C(=O)N1c1ccc(F)cc1,-6.43
16,Cc1nc(N2CCCN(C(=O)c3ccsc3)CC2)c2cnn(C)c2n1,-10.8
17,CCS(=O)(=O)N1CC[C@H]2[C@H]1CC(=O)N2Cc1csc(C)n1,-133
18,Cc1ccoc1C(=O)N1C[C@@H](OCC2CCOCC2)[C@H]2OCCC[C@H]21,4.11
19,CSc1ncccc1C(=O)N1C[C@@H]2CC[C@H]1CN(C(=O)N(C)C)C2,1.71
20,CC(C)(C)CNC1(Cc2cc(C(C)(C)O)on2)COC1,-6.11
21,CC(NC(=O)NC1CCN(Cc2ccncc2)CC1)c1cccc(F)c1 (stereo not given),-12.5
22,COCCN1CCCC(c2nc(C)n3c(C)c(C)sc23)C1 (stereo not given),-21.5

row,Compound,cytotoxicity at 10 µM [%]
1,O=C(Nc1cc(F)ccc1OCC1CCCO1)NC1CC1 (stereo not given),0.043
2,COc1cccc(OCCNC(=O)CN2CCN(C)CC2C)c1 (stereo not given),-2.5
3,COc1cccc(N2C(=O)CC3(CCNCC3)C2=O)c1,2.67
4,CCN(CCO)C(=O)C1CCC(=O)N(CCc2cccc(F)c2)C1 (stereo not given),-4.15
5,O=C(CCC1CC1)N1C[C@@H](CN2CCCC2)[C@@H](CO)C1,-4.43
6,COCCN1C[C@@H](C)[C@@]2(COCCN(C(=O)c3ccno3)C2)C1,7.4
7,C[C@H]1C[C@H]2CN(C(=O)C3=CCCCC3)CC[C@H]2O1,4.76
8,Cc1noc(C(C)C)c1C(=O)NCCCN1CCCC1,-13.5
9,CC(C)(C)OC(=O)N1CCn2c(nnc2C2CCCNC2)C1 (stereo not given),-1.58
10,CNc1ncccc1CN1CCCCC1c1ccnc(N)n1 (stereo not given),-12.3
11,COCCCNC(=O)CCn1nc(C)c2ccccc21,9.87
12,CC(C)NC(=O)CN(C)C(=O)c1c(Cl)c2ccccc2n1C,5.26
13,Cc1noc(CNC(=O)CN(C)c2nc3c(F)cccc3s2)n1,3.76
14,CC(C)c1nc(CN2CCCC2c2cnn(C)c2)cs1 (stereo not given),0.0791
15,CC1CCC(N2CCC(NS(=O)(=O)CCCF)CC2)CC1 (stereo not given),1.2
16,Cc1noc(C(C)C)c1C(=O)NCCN1CCOCC1,-8.73
17,Cc1cc2[nH]c(=O)oc2cc1S(=O)(=O)N1C[C@@H](N(C)C)[C@H](C(C)C)C1,0.234
18,CCn1c(C)nnc1SCCNC(=O)c1cnc(C(C)(C)C)nc1O,-6.14
19,O=C(NCCCOCc1ccco1)c1cccnc1N1CCOCC1,-8.5
20,COc1ccc(F)c(CN2CC(=O)N(c3ccccc3C)CC2C)c1 (stereo not given),-0.757
21,CC(C)C1=NOC(c2nc(-c3cccc(Cl)c3)no2)C1 (stereo not given),-7.42
22,Cc1n[nH]c(C2CN(C(=O)CCCn3cccn3)CCO2)n1 (stereo not given),-0.138

row,Compound,cytotoxicity at 10 µM [%]
1,COCc1ccccc1C(=O)NCC(c1c(F)cccc1F)N(C)C (stereo not given),-9.75
2,CCS(=O)(=O)N1CCC[C@]2(C(=O)N(C)C)CN(c3ccccn3)C[C@@H]2C1,-8.93
3,COc1ccc(-c2nc(CNC(C)Cn3cccn3)cs2)cc1 (stereo not given),4.27
4,CN1CCN(Cc2ccncc2)C(=O)C12CCN(Cc1ccsc1)CC2,3.03
5,CN(Cc1ccccc1C#N)C1CCN(CCc2ccccn2)CC1,-6.55
6,CC(C)Oc1ccc(CN2CCC(Cc3nnc(CO)n3C)CC2)cc1,1.24
7,CC(C)c1sc(Cl)nc1C(=O)NCc1ccncc1,0.649
8,Cc1nnc(N2C[C@@H](Oc3ccccn3)[C@H]3OCCC[C@H]32)s1,-5
9,COCC1CN(Cc2ccncc2)Cc2nn(C)cc21 (stereo not given),-74.1
10,NC(=O)NCCC(=O)NCc1nn(-c2ccccc2)c2c1CCC2,-9.83
11,CCN1CCC(NC(=O)CN2CCc3c(ncn3C3CC3)C2)CC1,-4.8
12,Cn1nccc1C1CCN(Cc2cnn(-c3ccccc3)n2)CC1,27.2
13,CCCN1CCc2[nH]nc(C(=O)N3CCNC(=O)C3)c2C1,14.9
14,Cc1cccc2c1nc1n2[C@@H](CNC(=O)c2ccccn2)COC1,6.49
15,CNC(=O)[C@@H](c1ccccc1)N1CCC[C@H]1C(=O)NCc1cccnc1,2.38
16,CNC(=O)C1(c2cnccn2)CCCN1C(=O)c1cccc(C)n1 (stereo not given),-18.6
17,NCCc1n[nH]c(=O)n1-c1cccc2ccccc12,3.96
18,CCCc1noc(CCC(=O)N2CCCC2c2noc(C3CC3)n2)n1 (stereo not given),-9.98
19,COCC(c1ccccn1)N(C)C(=O)c1cc(-c2cccn2C)n[nH]1 (stereo not given),-3.39
20,O=C(c1ccc[nH]1)N1CCN(Cc2ccncc2)c2ncccc2C1,10.1
21,Cc1nnc(C[C@@H]2COC[C@H]3CN(C(=O)C4=CCCC4)C[C@@H]23)o1,-5.86
22,O=C1NC2(CCN(C(=O)Cc3ccsc3)CC2)CC1c1ccccc1 (stereo not given),-2.04

row,Compound,cytotoxicity at 10 µM [%]
1,Cc1n[nH]c(C)c1CCN(C)C(=O)c1ccc(CN2CCCCC2)cc1,-9.9
2,CCC1CCCCCN1C(=O)c1cc(C#N)c(SC)[nH]c1=O (stereo not given),12
3,CN(Cc1ccco1)C(=O)CN1CCCC1c1cccs1 (stereo not given),-3.62
4,CN1CC2(CCC1=O)CCN(CC[C@@H](O)c1ccccc1)CC2,-0.355
5,O=C(Nc1ccccc1)c1ccc(NCc2ccncc2)nn1,-3.17
6,Cc1ccoc1C(=O)N1C[C@@H](N2CCN(C)CC2)[C@H]2OCCC[C@H]21,7.1
7,CCc1noc(C(C)N2CCN(Cc3ncc(C(C)(C)C)o3)CC2)n1 (stereo not given),-6.62
8,CC(Nc1cccc(COCc2ccco2)c1)C(=O)NC(N)=O (stereo not given),-5.65
9,CN1CCN(Cc2cnc3n2CCN(C(=O)c2ccoc2)C3)CC1,-80.7
10,Cc1ccccc1-n1c(C)cc(=O)[nH]c1=O,-2.4
11,Cn1cccc1-c1nnc(C2(c3ccc4c(c3)OCO4)CCOCC2)o1,20.3
12,CCOc1ccnc(NCCc2nc(C)cc(=O)[nH]2)n1,-6.73
13,O=C(N[C@@H]1CN(Cc2ccoc2)[C@@H]2CCCO[C@@H]21)C1CC1,0.0515
14,O=C(CN1CCCC(c2ccn[nH]2)C1)N1CCCc2ccccc21 (stereo not given),-3.41
15,CCCn1ccnc1-c1nccn1CCC(N)=O,-10.3
16,Cc1cnn(C2CN(CC(O)c3ccccc3)C2)c1 (stereo not given),-2.55
17,COCC1CC2(CCN(c3cc(OC)ncn3)CC2)CN1C(C)C (stereo not given),-108
18,Cc1cc(C)n(CC2CCCN2C(=O)c2ccnc(N(C)C)c2)n1 (stereo not given),-16.8
19,CCOCC1CN(S(C)(=O)=O)Cc2ncn(CC3CC3)c21 (stereo not given),-12
20,O[C@]12CCNC[C@H]1CN(c1ncccc1Cl)CC2,10.2
21,O=C(Nc1ccc(-c2ccco2)cc1)C1CCCN(Cc2ccon2)C1 (stereo not given),1.17
22,COc1cccc(S(=O)(=O)N2CCCc3c(OC)nn(C)c3C2)c1,-120
